Measured values reported in ChEMBL document CHEMBL1129639, “Synthesis and cardiotonic activity of novel pyrimidine derivatives: crystallographic and quantum chemical studies” (J Med Chem, 1996).

Assays:
[1] = organism: Cavia porcellus; test: Effect on the frequency rate of spontaneously beating atria from Reserpine-treated guinea pigs as percentage variation from the control at concentration of 10E-4 M; format: functional
Summary of the method: (§1)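 Atria from reserpine-treated guinea pigs (reserpine 2 mg/kg ip, 48 and 24 h before death; only tyramine-unresponsive preparations used). Bath solution at 29 °C, gassed 95% O2/5% CO2, pH 7.5, resting tension […]. After 90 min equilibration, compound added cumulatively, 5 min per concentration. Isometric developed-tension amplitude or beating rate given as % variation from untreated control. Mean ± SEM, 6-10 assays.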

[2] = organism: Cavia porcellus; test: Effect on the contractile force of spontaneously beating atria from Reserpine-treated guinea pigs as percentage variation from the control at concentration of 3 x 10E-4 M; format: functional; summary of the method: as §1
[3] = organism: Cavia porcellus; test: Effect on the contractile force of spontaneously beating atria from Reserpine-treated guinea pigs as percentage variation from the control at concentration of 3 x 10E-6 M; format: functional; summary of the method: as §1
[4] = organism: Cavia porcellus; test: Compound was evaluated for its effect on the frequency rate of spontaneously beating atria from Reserpine-treated guinea pigs as percentage variation from the control at concentration of 3 x 10E-5 M; format: functional; summary of the method: as §1
[5] = organism: Cavia porcellus; test: Compound was evaluated for its effect on the frequency rate of spontaneously beating atria from Reserpine-treated guinea pigs as percentage variation from the control at concentration of 3 x 10E-4 M; format: functional; summary of the method: as §1
[6] = organism: Cavia porcellus; test: Effect on the contractile force of spontaneously beating atria from Reserpine-treated guinea pigs as percentage variation from the control at concentration of 10E-6 M; format: functional; summary of the method: as §1
[7] = organism: Cavia porcellus; test: Effect on the contractile force of spontaneously beating atria from Reserpine-treated guinea pigs as percentage variation from the control at concentration of 10E-5 M; format: functional; summary of the method: as §1
[8] = organism: Cavia porcellus; test: Effect on the frequency rate of spontaneously beating atria from Reserpine-treated guinea pigs as percentage variation from the control at concentration of 10E-5 M; format: functional; summary of the method: as §1
[9] = organism: Cavia porcellus; test: Effect on the contractile force of spontaneously beating atria from Reserpine treated guinea pigs as percentage variation from the control at concentration of 10E-4 M; format: functional; summary of the method: as §1
[10] = organism: Cavia porcellus; test: Effect on the contractile force of spontaneously beating atria from Reserpine-treated guinea pigs as percentage variation from the control at concentration of 3 x 10E-5 M; format: functional; summary of the method: as §1
[11] = organism: Cavia porcellus; test: Compound was evaluated for its effect on the frequency rate of spontaneously beating atria from Reserpine-treated guinea pigs as percentage variation from the control at concentration of 3 x 10E-6 M; format: functional; summary of the method: as §1
[12] = organism: Cavia porcellus; test: Effect on the contractile force of spontaneously beating atria from Reserpine-treated guinea pigs as percentage variation from the control at concentration of 10E-3 M; format: functional; summary of the method: as §1
[13] = organism: Cavia porcellus; test: Effect on the frequency rate of spontaneously beating atria from Reserpine-treated guinea pigs as percentage variation from the control at concentration of 10E-6 M; format: functional; summary of the method: as §1
[14] = organism: Cavia porcellus; test: Effect on the frequency rate of spontaneously beating atria from Reserpine-treated guinea pigs as percentage variation from the control at concentration of 10E-3 M; format: functional; summary of the method: as §1
[15] = organism: Cavia porcellus; test: Inotropic effect in electrically driven left atrium from reserpine-treated guinea pigs at concentration of 3 x 10E-5 M; format: functional, Cardiac atrium
Summary of the method: (§2)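 Electrically driven left atrium from reserpine-treated guinea pigs (tyramine-unresponsive), 29 °C, pH 7.5, resting tension […], 90 min equilibration. Compound dissolved in DMSO and added cumulatively, 5 min per step. Where used, adenosine deaminase was preincubated 20 min, and basal force was taken after ADA addition. Developed tension given as % change over control. Mean ± SEM of six assays.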

[16] = organism: Cavia porcellus; test: Inotropic effect in electrically driven left atrium from reserpine-treated guinea pigs at concentration of 3 x 10E-6 M; format: functional, Cardiac atrium; summary of the method: as §2
[17] = organism: Cavia porcellus; test: Inotropic effect in electrically driven left atrium from reserpine-treated guinea pigs at concentration of 3 x 10E-4 M; format: functional, Cardiac atrium; summary of the method: as §2
[18] = organism: Cavia porcellus; test: Inotropic effect in electrically driven left atrium from reserpine-treated guinea pigs at concentration of 10E-3 M; format: functional, Cardiac atrium; summary of the method: as §2
[19] = organism: Cavia porcellus; test: Inotropic effect in electrically driven left atrium from reserpine-treated guinea pigs at concentration of 10E-6 M; format: functional, Cardiac atrium; summary of the method: as §2
[20] = organism: Cavia porcellus; test: Inotropic effect in electrically driven left atrium from reserpine-treated guinea pigs at concentration of 10E-5 M; format: functional, Cardiac atrium; summary of the method: as §2
[21] = organism: Cavia porcellus; test: Inotropic effect in electrically driven left atrium from reserpine-treated guinea pigs at concentration of 10E-4 M; format: functional, Cardiac atrium; summary of the method: as §2

In the case of `CN(C)c1nccc(Cc2ccccc2)n1`, the Variation [1] is reported as -3.03%, the Variation [2] is reported as -46.99% and the Variation [3] is reported as 10.71%. For the same compound, the Variation [4] was 3.03%, the Variation [5] was -9.09% and the Variation [6] was 6.43%. It also gave a Variation [7] of 9.18%, a Variation [8] of 3.03% and a Variation [9] of -32.51%. It also gave a Variation [10] of 3.17%, a Variation [11] of 0% and a Variation [12] of -57.09%. For the same compound, the Variation [13] was 0% and the Variation [14] was -12.12%.

Work on `CCOC(=O)c1cnc(N(C)C)nc1C(=O)OCC` yielded a Variation [1] of -40.77%, a Variation [2] of -76.47% and a Variation [3] of 2.18%. It also gave a Variation [4] of -7.41%, a Variation [5] of -55.55% and a Variation [6] of 0%. The Variation [7] was 0.54%, the Variation [8] was -4.76% and the Variation [9] was -48.31%. It also gave a Variation [10] of -5.33%, a Variation [11] of 0% and a Variation [12] of -100%. The Variation [13] was 0% and the Variation [14] was -100%.

For `CCCc1ccnc(N(C)C)n1`, the Variation [1] was -52.63%, the Variation [2] was -73.58% and the Variation [3] was 7.18%. It also gave a Variation [4] of -31.58%, a Variation [5] of -52.63% and a Variation [6] of 0%. The Variation [7] was 3.15%, the Variation [8] was -26.31% and the Variation [9] was -64.06%. For the same compound, the Variation [10] was -10.63%, the Variation [11] was -5.29% and the Variation [12] was -91.86%. The Variation [13] was 0% and the Variation [14] was -52.63%.

`Nc1cc(-c2ccncc2)c[nH]c1=O` [INAMRINONE] was tested, and the Variation [1] was 6.25%, the Variation [2] was 19.03% and the Variation [3] was 0%. It also gave a Variation [4] of 1.5%, a Variation [5] of 7.2% and a Variation [6] of 0%. It also gave a Variation [7] of 0.52%, a Variation [8] of 0% and a Variation [9] of 10.22%. For the same compound, the Variation [10] was 4.5%, the Variation [11] was 0% and the Variation [12] was 23.12%. It also gave a Variation [13] of 0% and a Variation [14] of 9.87%.

For `Cc1[nH]c(=O)c(C#N)cc1-c1ccncc1` [MILRINONE], the Variation [1] was 34.16%, the Variation [15] was 22.81% and the Variation [16] was 9.31%. It also gave a Variation [2] of 45.62%, a Variation [3] of 0% and a Variation [4] of 27.09%. For the same compound, the Variation [17] was 45.61%, the Variation [5] was 42.85% and the Variation [6] was 0%. It also gave a Variation [18] of 42.89%, a Variation [7] of 16.31% and a Variation [8] of 15.22%. It also gave a Variation [19] of 0%, a Variation [9] of 37.77% and a Variation [10] of 30.32%. It also gave a Variation [11] of 0%, a Variation [12] of 31.09% and a Variation [20] of 13.25%. The Variation [13] was 0%, the Variation [21] was 35.61% and the Variation [14] was 37.2%.
